ChEMBL document CHEMBL1800034, “A synthetic 7,8-dihydroxyflavone derivative promotes neurogenesis and exhibits potent antidepressant effect” (J Med Chem, 2010)
Calls of active or inactive are those of the source. The rule behind the calls is not given here.

What was measured:
Mus musculus [1] = assay: Agonist activity at TrkA in C57BL/6J mouse brain lysate assessed as TrkA phosphorylation at Y794 at 5 mg/kg, po administered for 21 days by immunoblotting; assay type: functional, organism-based; set-up: dose 5 mg/kg
How it was run: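 Adult male C57BL/6J mice, 8 per group, dosed orally by gavage once daily for 21 days; saline was the vehicle. Brain lysates were immunoblotted with anti-p-TrkA 794 and anti-p-TrkB 817.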

Mus musculus [2] = assay: Toxicity in C57BL/6J mouse assessed as pathological changes in kidney at 5 mg/kg, po for 3 weeks; assay type: organism-based; set-up: dose 5 mg/kg, route oral; conditions: in vivo, 504 h
How it was run: (§1)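 Mice were dosed orally at 5 mg/kg for 3 weeks, with saline-treated controls. Major organs were examined for pathological changes, and a complete blood count was done.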

Mus musculus [3] = assay: Toxicity in C57BL/6J mouse assessed as pathological changes in liver at 5 mg/kg, po for 3 weeks; assay type: organism-based; set-up: dose 5 mg/kg, route oral; conditions: in vivo, 504 h; how it was run: as §1
Mus musculus [4] = assay: Toxicity in C57BL/6J mouse assessed as pathological changes in lungs at 5 mg/kg, po for 3 weeks; assay type: organism-based; set-up: dose 5 mg/kg, route oral; conditions: in vivo, 504 h; how it was run: as §1
Mus musculus [5] = assay: Toxicity in C57BL/6J mouse assessed as pathological changes in muscle at 5 mg/kg, po for 3 weeks; assay type: organism-based, Muscle tissue; set-up: dose 5 mg/kg, route oral; conditions: in vivo, 504 h; how it was run: as §1
Mus musculus [6] = assay: Toxicity in C57BL/6J mouse assessed as pathological changes in heart at 5 mg/kg, po for 3 weeks; assay type: organism-based; set-up: dose 5 mg/kg, route oral; conditions: in vivo, 504 h; how it was run: as §1
HEK293 = assay: Cytotoxicity against human HEK293 cells assessed as cell death at 50 to 50000 nM after 24 hrs by LDH assay; assay type: cell-based; conditions: hek293, 24 h, 50 µM
[7] = Cytotoxicity at E17 rat primary cortical neurons assessed as cell death at 5 uM by LDH assay; assay type: cell-based; conditions: cerebral cortex neuron
[8] = biological target: BDNF/NT-3 growth factors receptor (Rattus norvegicus) (UniProt Q63604); assay: Agonist activity at TrkB in E17 rat primary rat cortical neurons assessed as AKT phosphorylation at Ser 473 after 15 mins by titration assay; assay type: functional
How it was run: (§2)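 Primary cortical neurons were incubated with graded concentrations, starting at 10 nM, for 15 min. Phospho-Akt Ser473 was measured by sandwich ELISA on 20 µg of lysate. Data come from 2 replicated experiment sets, given as mean ± SEM. Comparisons used one-way ANOVA against control and Student's t-test between compounds.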

[9] = biological target: BDNF/NT-3 growth factors receptor (Rattus norvegicus) (UniProt Q63604); assay: Agonist activity at TrkB in E17 rat primary cortical neurons at 500 nM after 5 mins by immunoblotting; assay type: functional, cell-based; conditions: Cerebral cortex neuron
How it was run: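 Rat primary cortical neurons were exposed to 500 nM compound for various times between 5 and 180 min. Lysates were immunoblotted for TrkB, Akt and MAPK phosphorylation.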

Mus musculus [10] = assay: Agonist activity at TrkB in C57BL/6J mouse brain assessed as MAPK phosphorylation at 1 mg/kg, po after 1 to 16 hrs by immunoblotting; assay type: functional, organism-based; set-up: dose 1 mg/kg
How it was run: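 C57BL/6J mice got a single oral dose of 1 mg/kg. Brains were collected at several time points, about 1 to 16 h after dosing. Lysates were immunoblotted for TrkB phosphorylation and for downstream Akt and MAPK phosphorylation.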

[11] = biological target: BDNF/NT-3 growth factors receptor (Rattus norvegicus) (UniProt Q63604); assay: Agonist activity at TrkB in E16 rat embryonic cortical neurons assessed as inhibition of glutamate-induced caspase 3 activation at 50 to 500 nM after 30 mins followed by 16 hrs of 50 uM glutamate-challenge by ELISA; assay type: functional
How it was run: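 Cortical neurons from E16 rat embryos were pretreated with the indicated compound concentrations for 30 min. They were then challenged with 50 µM glutamate for 16 h. Active caspase-3 in the lysates was measured by ELISA.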

[12] = biological target: BDNF/NT-3 growth factors receptor (Rattus norvegicus) (UniProt Q63604); assay: Agonist activity at TrkB in E17 rat primary rat cortical neurons assessed as AKT phosphorylation at Ser 473 at 10 nM after 15 mins by titration assay; assay type: functional; how it was run: as §2

Sequence of BDNF/NT-3 growth factors receptor (Rattus norvegicus) (Q63604 whole entry): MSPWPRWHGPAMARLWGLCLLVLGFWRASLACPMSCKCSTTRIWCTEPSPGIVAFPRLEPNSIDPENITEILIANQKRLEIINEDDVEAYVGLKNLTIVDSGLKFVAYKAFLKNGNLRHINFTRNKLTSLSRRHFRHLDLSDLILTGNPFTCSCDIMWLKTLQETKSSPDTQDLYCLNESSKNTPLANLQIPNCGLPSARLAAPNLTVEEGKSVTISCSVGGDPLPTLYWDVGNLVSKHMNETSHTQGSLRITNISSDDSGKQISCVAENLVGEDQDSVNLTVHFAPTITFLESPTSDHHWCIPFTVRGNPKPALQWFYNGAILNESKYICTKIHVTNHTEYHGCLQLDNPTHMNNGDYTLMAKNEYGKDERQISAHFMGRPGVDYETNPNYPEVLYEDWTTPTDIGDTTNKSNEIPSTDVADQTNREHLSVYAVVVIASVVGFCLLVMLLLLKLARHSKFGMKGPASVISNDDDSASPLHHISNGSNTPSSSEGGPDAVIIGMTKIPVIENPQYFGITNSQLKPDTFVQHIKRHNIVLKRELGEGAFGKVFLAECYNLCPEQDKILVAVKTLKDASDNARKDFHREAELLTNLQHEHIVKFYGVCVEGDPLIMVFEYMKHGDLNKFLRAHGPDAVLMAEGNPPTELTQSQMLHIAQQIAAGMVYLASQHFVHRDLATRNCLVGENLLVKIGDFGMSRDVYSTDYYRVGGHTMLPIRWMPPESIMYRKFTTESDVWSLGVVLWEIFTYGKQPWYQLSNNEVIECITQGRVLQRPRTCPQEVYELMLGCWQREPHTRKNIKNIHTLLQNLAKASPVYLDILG

In the case of `CN(C)c1ccc(-c2cc(=O)c3ccc(O)c(O)c3o2)cc1`, the Activity (Mus musculus [1]) is reported as “inactive”, the Activity (Mus musculus [2]) is reported as “Non-toxic” and the Activity (Mus musculus [3]) is reported as “Non-toxic”. The Activity (Mus musculus [4]) was “Non-toxic”, the Activity (Mus musculus [5]) was “Non-toxic” and the Activity (Mus musculus [6]) was “Non-toxic”. The Activity (HEK293) was “Non-toxic”, the Activity [7] was “Non-toxic” and the Activity [8] was “Dose-dependent effect”. For the same compound, the Activity [9] was “Active”, the Activity (Mus musculus [10]) was “Active” and the Activity [11] was “Active”. For the same compound, the Activity [12] was “Active”.
